Measured values taken from ChEMBL document CHEMBL1629578, “Structure-activity relationships of antimicrobial and lipoteichoic acid-sequestering properties in polyamine sulfonamides” (Antimicrob Agents Chemother, 2009).
The source made the active and inactive calls. No cut-off for these calls is given here.

Tests used:
HEK293 [1] = experiment: Neutralizing activity against saccharomyces cerevisiae lipoteichoic acid assessed as inhibition of TLR2-mediated NF-kappaB induction in HEK293 cells stably transfected TLR2/MD2/CD14/alkaline phosphatase by reporter gene assay; type: cell-based; details: Staphylococcus aureus, in the assay text read “Staphylococcus aureus” for “Saccharomyces cerevisiae”
Procedure, shortened: (§1)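 HEK-Blue-2 reporter cells (TLR2, MD2, CD14, NF-κB/AP-1-driven secreted alkaline phosphatase) were grown to confluence, then stimulated with LTA purified from S. aureus (n-butanol extraction, delipidated, enzymatically deproteinated) plus graded compound concentrations. sAP was read with a chromogen at 620 nm. Dilutions were run in quadruplicate and experiments repeated three times.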

[2] = Aqueous solubility of the compound; type: physicochemical; details: buffer
Staphylococcus aureus = experiment: Antimicrobial activity against Staphylococcus aureus ATCC 13709 at 37 degC by broth microdilution method; type: functional, organism-based
Procedure, shortened: (§2)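 Broth microdilution in non-cation-supplemented Mueller-Hinton broth. Mid-log cultures were adjusted to OD600 0.5, diluted 10-fold and added to equal volumes of 2-fold serially diluted compound. Plates were incubated overnight at 37°C and read at 600 nm. MIC was the lowest concentration giving complete growth inhibition. Triplicate points from a representative experiment.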

[3] = (§3) Sequestering activity against saccharomyces cerevisiae lipoteichoic acid assessed as inhibition of TLR2-mediated NF-kappaB induction in HEK293 cells stably transfected TLR2/MD2/CD14/alkaline phosphatase by reporter gene assay; type: cell-based; details: Staphylococcus aureus, in the assay text read “Staphylococcus aureus” for “saccharomyces cerevisiae”; procedure, shortened: as §1
HEK293 [4] = experiment: Sequestration activity Saccharomyces cerevisiae lipoteichoic acid assessed as inhibition of TLR2-mediated NF-kappaB translocation in HEK293 cells stably transfected TLR2/MD2/CD14/alkaline phosphatase by reporter gene assay; type: cell-based; details: Staphylococcus aureus, in the assay text read “Staphylococcus aureus” for “Saccharomyces cerevisiae”; procedure, shortened: as §1
HEK293 [5] = experiment: Neutralizing activity lipopolysaccharide assessed as inhibition of TLR4-mediated NF-kappaB translocation in HEK293 cells stably transfected TLR4/MD2/CD14/alkaline phosphatase by reporter gene assay; type: cell-based
Procedure, shortened: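 HEK-Blue-4 cells (TLR4, MD2, CD14, NF-κB/AP-1-inducible secreted alkaline phosphatase) were grown to confluence and stimulated with E. coli O111:B4 LPS plus graded compound concentrations. Alkaline phosphatase was read with a chromogen at 620 nm. Each dilution was run in quadruplicate and experiments repeated three times.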

HEK293 [6] = experiment: Sequestering activity against lipoteichoic acid assessed as inhibition of TLR2-mediated NF-kappaB induction in HEK293 cells stably transfected TLR2/MD2/CD14/alkaline phosphatase by reporter gene assay
HEK293 [7] = experiment: as §3; type: cell-based; details: Staphylococcus aureus, in the assay text read “Staphylococcus aureus” for “Saccharomyces cerevisiae”; procedure, shortened: as §1
Escherichia coli = experiment: Antimicrobial activity against Escherichia coli ATCC 9637 at 37 degC by broth microdilution method; type: functional, organism-based; procedure, shortened: as §2

Compound | inhibition (HEK293 [1]) | solubility [2] | Activity (Staphylococcus aureus) | EC50 [3] | inhibition (HEK293 [4]) | inhibition (HEK293 [5]) | inhibition (HEK293 [6]) | Activity (HEK293 [7]) | Activity (Escherichia coli)
CCCCCCCCCCCCCCCCCCS(=O)(=O)NCCCNCCCNCCCCCCNCCCNCCCNS(=O)(=O)CCCCCCCCCCCCCCCCCC.Cl | inactive | Insoluble | Active | 60 µM |  |  |  |  | 
CCCCCCCCCCCCS(=O)(=O)NCCCNCCCCNCCCN |  |  |  |  | Active | Active | Active |  | 
CCCCCCCCCCCCS(=O)(=O)NCCCNCCCNCCCCCCNCCCNCCCNS(=O)(=O)CCCCCCCCCCCC.Cl | inactive | Insoluble | Active | 60 µM |  |  |  |  | 
POLYMYXIN B |  |  |  |  |  |  |  | Active | 
CCCCCCCCCCS(=O)(=O)NCCCNCCCCNCCCN |  |  |  |  | Active | Active | Active |  | 
CCCCCCCCS(=O)(=O)NCCCNCCCNCCCCCCNCCCNCCCNS(=O)(=O)CCCCCCCC.Cl | inactive | Insoluble | Active | 60 µM |  |  |  |  | inactive
CCCCCCCCCCCCCCCCS(=O)(=O)NCCCNCCCNCCCCCCNCCCNCCCNS(=O)(=O)CCCCCCCCCCCCCCCC.Cl | inactive | Insoluble | Active | 60 µM |  |  |  |  | 
CCCCCCCCCCCCCCCCCCS(=O)(=O)NCCCNCCCCNCCCN |  |  |  |  | Active | Active | Active |  | 
CCCCCCCCCCS(=O)(=O)NCCCNCCCNCCCCNCCCN |  |  |  |  | Active | Active | Active |  | 
CCCCCCCCCCCCCCCCS(=O)(=O)NCCCNCCCNCCCCNCCCN |  |  |  | 1 µM | Active | Active | Active |  | Active
CCCCCCCCCCS(=O)(=O)NCCCNCCCNCCCCCCNCCCNCCCNS(=O)(=O)CCCCCCCCCC.Cl | inactive | Insoluble | Active | 60 µM |  |  |  |  | inactive
CCCCCCCCCCCCS(=O)(=O)NCCCNCCCNCCCCNCCCN |  |  |  |  | Active | Active | Active |  | Active
CCCCCCCCCCCCCCCCCCS(=O)(=O)NCCCNCCCNCCCCNCCCN |  |  |  |  | Active | Active | Active |  | 
CCCCCCCCCCCCCCCCS(=O)(=O)NCCCNCCCCNCCCN |  |  |  | 1 µM | Active | Active | Active |  | 
CCCCCCCCS(=O)(=O)NCCCNCCCCNCCCN |  |  |  |  | Active | Active | Active |  | 
CCCCCCCCS(=O)(=O)NCCCNCCCNCCCCNCCCN |  |  |  |  | Active | Active | Active |  | 
